≈ marks a conversion by molar mass, not a printed value.
Experiments:
Format in all cases: functional
[1] = system: Mycobacterium tuberculosis; experiment: Antimycobacterial activity against multidrug sensitive Mycobacterium tuberculosis H37Rv CNCTC 331/88 assessed as bacterial growth inhibition incubated for 14 days by two-fold serial dilution method; settings: H37Rv CNCTC 331/88, 336 h, time 14 day
Mycobacterium kansasii [2] = experiment: Antimycobacterial activity against INH/RIF/rifabutin/OFX/EMB Mycobacterium kansasii CNCTC 6509/96 clinical isolate assessed as bacterial growth inhibition incubated for 7 days by two-fold serial dilution method; settings: CNCTC 6509/96, 168 h, time 7 day
In short: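 Šula's liquid semisynthetic medium; M. kansasii clinical isolate 6509/96 used at stock dilution 10−4, final ~1.5 × 10^5 CFU mL−1. Two-fold dilutions ran 1000–1 μM with final DMSO 1.0% (v/v). MIC was read visually as complete growth inhibition after 7, 14 and 21 days.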

Mycobacterium kansasii [3] = experiment: Antimycobacterial activity against multi-drug resistant Mycobacterium kansasii CNCTC 6509/96 clinical isolate assessed as bacterial growth inhibition incubated for 14 days by two-fold serial dilution method; settings: CNCTC 6509/96, 336 h, time 14 day
In short: (§1)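 M. kansasii clinical isolate 6509/96 (stock dilution 10−4) in Šula's semisynthetic liquid medium; two-fold serial dilutions 1000 to 1 μM, DMSO final 1.0% v/v; final load 1.5 × 10^5 CFU mL−1; MIC read visually as complete growth inhibition at 7, 14 and 21 days.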

Mycobacterium avium [4] = experiment: Antimycobacterial activity against INH/RIF/rifabutin/OFX/EMB resistant Mycobacterium avium CNCTC 330/88 assessed as bacterial growth inhibition incubated for 14 days by two-fold serial dilution method; settings: CNCTC 330/88, 336 h, time 14 day
In short: (§2)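 M. avium CNCTC 330/88 (stock suspension dilution 10−5) grown in Šula's semisynthetic liquid medium; two-fold serial dilutions 1000 to 1 μM from DMSO stocks (final DMSO 1.0% v/v); final load 1.5 × 10^5 CFU mL−1; MIC read visually as lowest concentration giving complete growth inhibition after 14 and 21 days.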

[5] = system: Mycobacterium tuberculosis; experiment: Antimycobacterial activity against Mycobacterium tuberculosis H37Rv CNCTC 331/88 assessed as bacterial growth inhibition incubated for 21 days by two fold serial dilution method; settings: H37Rv CNCTC 331/88, 504 h, time 21 day
Mycobacterium avium [6] = experiment: Antimycobacterial activity against INH/RIF/rifabutin/OFX/EMB resistant Mycobacterium avium CNCTC 330/88 assessed as bacterial growth inhibition incubated for 21 days by two-fold serial dilution method; settings: CNCTC 330/88, 504 h, time 21 day; in short: as §2
Mycobacterium kansasii [7] = experiment: Antimycobacterial activity against multi-drug resistant Mycobacterium kansasii clinical isolate CNCTC 6509/96 assessed as bacterial growth inhibition incubated for 21 days by two-fold serial dilution method; settings: CNCTC 6509/96, 504 h, time 21 day; in short: as §1
[8] = system: Trichophyton interdigitale; experiment: Antifungal activity against Trichophyton interdigitale ATCC 9533 measured after 24 to 48 hrs by microdilution broth method; settings: time 24-48 hrs
Candida tropicalis [9] = experiment: Antifungal activity against Candida tropicalis CCM 8264 measured after 24 to 48 hrs by microdilution broth method; settings: time 24-48 hrs
In short: (§3)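 Yeast broth microdilution per EUCAST, slightly modified. Medium was RPMI-1640 with 2% glucose, MOPS-buffered to pH 7.0. Compounds were tested at 0.98–500 μM with final DMSO ≤1.0% (v/v). Inoculum came from 18–24 h cultures, final ~1–5 × 10^5 CFU mL−1. Plates were incubated statically, dark and humidified, at 35 ± 2 °C. MIC was read visually at 24 and 48 h (no visible growth).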

Candida parapsilosis [10] = experiment: Antifungal activity against Candida parapsilosis ATCC 22019 measured after 24 to 48 hrs by microdilution broth method; settings: Lodderomyces parapsilosis, time 24-48 hrs; in short: as §3
Lichtheimia corymbifera = experiment: Antifungal activity against Lichtheimia corymbifera CCM 8077 measured after 24 to 48 hrs by microdilution broth method; settings: time 24-48 hrs
In short: (§4)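 Filamentous fungi tested by broth microdilution per EUCAST with minor changes. Compounds were tested at 0.98–500 μM with final DMSO ≤1.0% (v/v). Plates were incubated statically, dark and humidified, at 35 ± 2 °C for 24 and 48 h. MIC was the lowest concentration showing no visible growth.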

Candida albicans [11] = experiment: Antifungal activity against Candida albicans ATCC 24443 measured after 24 to 48 hrs by microdilution broth method; settings: time 24-48 hrs; in short: as §3
Aspergillus fumigatus = experiment: Antifungal activity against Aspergillus fumigatus ATCC 204305 measured after 24 to 48 hrs by microdilution broth method; settings: time 24-48 hrs; in short: as §4
Candida parapsilosis [12] = experiment: Antifungal activity against Candida parapsilosis CCM 8260 measured after 24 to 48 hrs by microdilution broth method; settings: Lodderomyces parapsilosis, time 24-48 hrs; in short: as §3
Pichia kudriavzevii [13] = experiment: Antifungal activity against Candida krusei ATCC 6258 measured after 24 to 48 hrs by microdilution broth method; settings: time 24-48 hrs; in short: as §3
[14] = system: Trichophyton interdigitale; experiment: Antifungal activity against Trichophyton interdigitale CCM 8377 measured after 24 to 48 hrs by microdilution broth method; settings: time 24-48 hrs
Pichia kudriavzevii [15] = experiment: Antifungal activity against Candida krusei CCM 8271 measured after 24 to 48 hrs by microdilution broth method; settings: time 24-48 hrs; in short: as §3
Candida albicans [16] = experiment: Antifungal activity against Candida albicans CCM 8320 measured after 24 to 48 hrs by microdilution broth method; settings: time 24-48 hrs; in short: as §3
Candida tropicalis [17] = experiment: Antifungal activity against Candida tropicalis ATCC 750 measured after 24 to 48 hrs by microdilution broth method; settings: time 24-48 hrs; in short: as §3
Aspergillus flavus = experiment: Antifungal activity against Aspergillus flavus CCM 8363 measured after 24 to 48 hrs by microdilution broth method; settings: time 24-48 hrs; in short: as §4

Row | Compound | MIC [1] [µM] | MIC (Mycobacterium kansasii [2]) [µM] | MIC (Mycobacterium kansasii [3]) [µM] | MIC (Mycobacterium avium [4]) [µM] | MIC [5] [µM] | MIC (Mycobacterium avium [6]) [µM] | MIC (Mycobacterium kansasii [7]) [µM] | MIC [8] [µM] | MIC (Candida tropicalis [9]) [µM] | MIC (Candida parapsilosis [10]) [µM] | MIC (Lichtheimia corymbifera) [µM] | MIC (Candida albicans [11]) [µM] | MIC (Aspergillus fumigatus) [µM] | MIC (Candida parapsilosis [12]) [µM] | MIC (Pichia kudriavzevii [13]) [µM] | MIC [14] [µM] | MIC (Pichia kudriavzevii [15]) [µM] | MIC (Candida albicans [16]) [µM] | MIC (Candida tropicalis [17]) [µM] | MIC (Aspergillus flavus) [µM]
1 | Nc1ccc(S(=O)(=O)Nc2ccc(-c3ccccc3)cc2)cc1 | 500 (≈ 162 µg/mL) | 250 (≈ 81.1 µg/mL) | 250 (≈ 81.1 µg/mL) | ≥ 1000 | 500 (≈ 162 µg/mL) | ≥ 1000 | 500 (≈ 162 µg/mL) |  |  |  |  |  |  |  |  |  |  |  |  | 
2 | O=C(/C=N/NC(=O)c1ccncc1)Nc1ccc(S(=O)(=O)Nc2ncccn2)cc1 | 1 (≈ 0.425 µg/mL) | 8 (≈ 3.4 µg/mL) | 16 (≈ 6.81 µg/mL) | 500 (≈ 213 µg/mL) | 2 (≈ 0.851 µg/mL) | 500 (≈ 213 µg/mL) | 16 (≈ 6.81 µg/mL) |  |  |  |  |  |  |  |  |  |  |  |  | 
3 | COc1ccc(NS(=O)(=O)c2ccc(NC(=O)/C(C)=N/NC(=O)c3ccncc3)cc2)nn1 | 1 (≈ 0.469 µg/mL) | 32 (≈ 15 µg/mL) | 32 (≈ 15 µg/mL) | ≥ 1000 | 1 (≈ 0.469 µg/mL) | ≥ 1000 | 32 (≈ 15 µg/mL) | > 500 | > 500 | > 500 | > 500 | > 500 | > 500 | > 500 | > 500 | > 500 | > 500 | > 500 | > 500 | > 500
4 | C/C(=N\NC(=O)c1ccncc1)C(=O)Nc1ccc(S(=O)(=O)Nc2cc(C)on2)cc1 | 0.5 (≈ 0.221 µg/mL) | 16 (≈ 7.08 µg/mL) | 32 (≈ 14.2 µg/mL) | 1000 (≈ 442 µg/mL) | 1 (≈ 0.442 µg/mL) | ≥ 1000 | 32 (≈ 14.2 µg/mL) | > 500 | > 500 | > 500 | > 500 | > 500 | > 500 | > 500 | > 500 | > 500 | > 500 | > 500 | > 500 | > 500
5 | Nc1ccc(S(=O)(=O)Nc2ccc(Oc3ccccc3)cc2)cc1 | 500 (≈ 170 µg/mL) | 250 (≈ 85.1 µg/mL) | 500 (≈ 170 µg/mL) | 1000 (≈ 340 µg/mL) | 500 (≈ 170 µg/mL) | 1000 (≈ 340 µg/mL) | 500 (≈ 170 µg/mL) |  |  |  |  |  |  |  |  |  |  |  |  | 
6 | Cc1cc(C)nc(NS(=O)(=O)c2ccc(NC(=O)/C=N/NC(=O)c3ccncc3)cc2)n1 | 1 (≈ 0.453 µg/mL) | 8 (≈ 3.63 µg/mL) | 16 (≈ 7.26 µg/mL) | 1000 (≈ 453 µg/mL) | 2 (≈ 0.907 µg/mL) | ≥ 1000 | 16 (≈ 7.26 µg/mL) |  |  |  |  |  |  |  |  |  |  |  |  | 
7 | COC(=O)c1ccc(NS(=O)(=O)c2ccc(N)cc2)cc1O | 250 (≈ 80.6 µg/mL) | 1000 (≈ 322 µg/mL) | > 1000 | > 1000 | 250 (≈ 80.6 µg/mL) | > 1000 | > 1000 |  |  |  |  |  |  |  |  |  |  |  |  | 
8 | O=C(/C=N/NC(=O)c1ccncc1)NNC(=O)c1ccncc1 | 1 (≈ 0.312 µg/mL) | 8 (≈ 2.5 µg/mL) | 16 (≈ 5 µg/mL) | 1000 (≈ 312 µg/mL) | 2 (≈ 0.625 µg/mL) | > 1000 | 16 (≈ 5 µg/mL) |  |  |  |  |  |  |  |  |  |  |  |  | 
9 | NS(=O)(=O)c1ccc(NC(=O)/C=N/NC(=O)c2ccncc2)cc1 | 1 (≈ 0.347 µg/mL) | 16 (≈ 5.56 µg/mL) | 32 (≈ 11.1 µg/mL) | 1000 (≈ 347 µg/mL) | 2 (≈ 0.695 µg/mL) | ≥ 1000 | 32 (≈ 11.1 µg/mL) |  |  |  |  |  |  |  |  |  |  |  |  | 
10 | Nc1ccc(S(=O)(=O)Nc2ccc(Oc3ccc(Cl)cc3)cc2)cc1 | 250 (≈ 93.7 µg/mL) | 250 (≈ 93.7 µg/mL) | 500 (≈ 187 µg/mL) | 1000 (≈ 375 µg/mL) | 500 (≈ 187 µg/mL) | 1000 (≈ 375 µg/mL) | 500 (≈ 187 µg/mL) |  |  |  |  |  |  |  |  |  |  |  |  | 
